Screening data from PubChem.
Only some compounds are listed: those with a hit (about 1.5% of all), similar ones and a draw of the others.
CCR6 antagonist – CCR6 (human) receptor antagonism; P51684; CHO-K1 CCR6 PathHunter beta-arrestin, luminescence, CCL20-stimulated; inhibition, % at 20 µM; 340,000 tested, 0.49% active; AID 493098;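 active = compounds whose inhibition of the agonist-driven luminescence signal at 20 µM reaches about 50%, limit read from the data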;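 note: cells stimulated with CCL20 at 14 nM final; plate controls were DMSO with CCL20 for no effect and DMSO without agonist for full effect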
EBI2 block – EBI2 (human) antagonism; inhibition, % at 5 µM; 360,000 tested, 0.81% active; EBI2 beta-arrestin recruitment, luminescence, 7a,25-OHC stimulated; in the data active = inhibition above about 38%;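 note: enzyme fragment complementation signal reports receptor beta-arrestin coupling in cells; 0% = agonist plus DMSO wells and 100% = wells without agonist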
CXCR6 block – inhibitors of human CXCR6 receptor | O00574 | CHO-K1 PathHunter CXCR6 beta-arrestin, luminescence | inhibition, % at 20 µM | 360,000 tested, 0.36% active | AID 602244; in the data active = inhibition above about 34%, passing the limit was not always enough;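 note: antagonist mode with CXCL16 agonist at 10 nM final; 0% = 10 nM CXCL16 with DMSO and 100% = unstimulated wells without agonist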
APJ antagonist – blocks the human apelin receptor APJ. P35414. CHO-K1 APJ beta-arrestin complementation, luminescence. inhibition, % at 20 µM. 330,000 tested, 0.32% active. AID 2521;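 active = inhibition above about 40% at 20 µM, limit read from the data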;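 note: cells challenged with 10 nM apelin-13 agonist together with compound; plate controls were apelin-13 plus DMSO wells for no effect and DMSO wells lacking apelin-13 for full effect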
Target sequence (P35414 whole entry, looked up): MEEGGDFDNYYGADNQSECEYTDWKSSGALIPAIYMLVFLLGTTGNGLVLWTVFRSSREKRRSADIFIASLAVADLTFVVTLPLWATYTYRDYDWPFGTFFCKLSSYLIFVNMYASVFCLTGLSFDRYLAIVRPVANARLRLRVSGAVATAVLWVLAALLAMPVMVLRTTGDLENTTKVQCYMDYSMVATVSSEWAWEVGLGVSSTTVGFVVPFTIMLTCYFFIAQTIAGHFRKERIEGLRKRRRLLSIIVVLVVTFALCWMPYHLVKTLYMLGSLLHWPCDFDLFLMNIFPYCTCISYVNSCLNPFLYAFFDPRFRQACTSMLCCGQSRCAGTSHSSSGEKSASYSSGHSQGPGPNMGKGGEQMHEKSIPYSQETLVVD
APJ agonist – agonists of human APJ apelin receptor. activation, % at 20 µM. CHO-K1 APJ PathHunter beta-arrestin, luminescence; 0% DMSO wells, 100% apelin. 330,000 tested, 0.11% active. P35414;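 active = activation more than six SD over the plate average, tested at 20 µM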;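 note: 0% = DMSO alone and 100% = apelin-13 at 10 nM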
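Test system – PathHunter CHO-K1 APJ (AGTRL-1) beta-arrestin reporter cells · Input – 1000 cells/well · Compound – single test compound dose, 20 µM final, 1% DMSO · Times – compound stimulation 90 min at 25 °C, detection 60 min · Technique – beta-gal luminescence · Read-out basis – APJ–arrestin association signal · Control set – negative DMSO alone, positive Apelin-13 at 10 nM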
Starred values were filed as active, the others as inactive; nt = not tested or not shown.

SMILES | CCR6 antagonist | EBI2 block | CXCR6 block | APJ antagonist | APJ agonist
N#CC(=C1C=C(Br)C(=NO)C=C1Cl)c1cccc2ccccc12 | nt | 10 | 40* | nt | nt
COc1cc(/C=C/C(=O)c2ccc([N+](=O)[O-])o2)ccc1O | 75* | -24 | 15 | -54 | 2
O=C(COc1ccc(Cl)cc1Br)N1CCN(S(=O)(=O)c2ccccc2)CC1 | 18 | 29 | -6 | 2 | -1
O=C1/C(=C/c2ccc(O)c([N+](=O)[O-])c2)SC(=S)N1Cc1ccccc1 | 54* | 8 | 44* | 50* | -9
O=C(N/N=C/c1cc(Br)cc(Br)c1O)c1cccc(N2CCCC2=O)c1 | 54* | 5 | -20 | -23 | 0
Cc1ccc2nc(C)c(CN3CCN(c4ccc([N+](=O)[O-])cc4Cl)CC3)n2c1 | nt | 47* | 6 | 18 | 3
Cc1[nH]c2ccccc2c1C(C#N)(C#N)C1C(=O)c2ccccc2C1=O | 45 | -24 | 43* | 12 | -4
COc1ccc2nc(C)cc(N/N=C/c3ccccc3)c2c1 | 26 | 1 | 4 | -10 | 21
CC(C)Oc1cccc(C(=O)NC(=S)N2CCN(c3ccc(C(F)(F)F)cc3[N+](=O)[O-])CC2)c1 | 38 | 9 | 27 | 6 | 0
O=C(c1ccc(C(F)(F)F)cc1)N1CCN(S(=O)(=O)c2ccc3c(c2)OCCCO3)CC1 | 12 | 51* | -6 | -3 | -1
COc1ccc(/C=N\NC(=O)c2cc(O)c(O)c(O)c2)cc1COc1ccc(C(=O)OCC(C)C)cc1 | 55* | 4 | 9 | 12 | 5
CCOC(=O)c1nnn(-c2nonc2N)c1CN1CCCCCC1 | 104* | -7 | 3 | -7 | -3
COC(=O)Cn1ccnc1[N+](=O)[O-] | nt | -2 | -5 | nt | nt
Cc1cc(C(C)(C)C)oc1C(=O)O | -9 | 2 | -4 | 2 | -3
N=C1S/C(=C\c2ccc(-c3cccc(Cl)c3)o2)C(=O)N1c1nccs1 | 82* | 67* | 54* | nt | nt
O=C(CSc1ccc2c(c1)OCCO2)Nc1ncc(Cl)cc1Cl | 1 | -1 | 2 | 13 | -3
CN1OC[C@@H]2CN3C(=O)N(c4ccccc4)c4ccccc4[C@@H]3C[C@@H]21 | nt | -7 | -6 | nt | nt
Cc1csc(N=Nc2ccc(N(C)C)cc2)[n+]1[O-] | nt | 14 | 47* | nt | nt
CCN(CC)c1ccc(/C=C2\CCC(/C=C(\C#N)C(=O)Nc3ccccc3F)=C2N2CCOCC2)cc1 | 91* | 19 | 29 | nt | nt
COC(=O)[C@@]1(Cc2ccc(OC)cc2)[C@H]2c3cc(C(=O)N4CCCC4)n(CCc4c[nH]c5ccccc45)c3C[C@H]2CN1C(=O)c1ccccc1 | nt | 38 | 3 | nt | nt
CC(=O)n1cc(Nc2ccc([N+](=O)[O-])cc2)c2ccccc21 | 36 | 11 | 15 | 42* | -6
O=C(OCc1nnc(-c2ccc([N+](=O)[O-])cc2)o1)C1CCN(C(=O)c2ccc(F)cc2)CC1 | 5 | -2 | -4 | -87 | 1
O=C(NCCOc1ccccc1)c1cc([N+](=O)[O-])ccc1N1CCOCC1 | 15 | 59* | 6 | -38 | -2
Cc1cc(C(=O)N/N=C/c2cc(Cl)cc([N+](=O)[O-])c2O)c2ccccc2n1 | 35 | 54* | 23 | 12 | -6
COc1ccc(S(=O)(=O)Nc2cc(SCC(=O)O)c(O)c3ccccc23)cc1 | 6 | -3 | 8 | -30 | -1
SMILES | CCR6 antagonist | EBI2 block | CXCR6 block | APJ antagonist | APJ agonist
Cc1cc(C)c(C)c(S(=O)(=O)ON2C(=O)c3ccccc3C2=O)c1C | 76* | -6 | 17 | 20 | -3
CNC(=S)N/N=C/c1ccccc1Cl | 13 | -3 | 7 | 4 | -1
COc1ccc(C(=O)O/N=C/c2c(C(F)(F)F)nn(C)c2SCc2ccccc2Cl)cc1 | 12 | 50* | 2 | 15 | -3
CC(NC(=O)c1ccc(Cl)c(S(=O)(=O)NC2CC2)c1)c1ccco1 (stereo not given) | nt | 5 | 9 | nt | nt
COC(=O)/C=C\C(C#N)(C#N)N=Cc1ccc(OC)cc1 | 15 | 8 | 65* | nt | nt
O=C(NCc1ccc(F)cc1)N1CCN(S(=O)(=O)c2ccccc2F)CC1 | -9 | 13 | -4 | -5 | -2
N#C/C(=C\c1ccc(-c2ccc(F)cc2)o1)C(=O)Nc1nc(-c2cccs2)cs1 | 55* | 19 | 26 | 30 | -7
Nc1cc(=O)[nH]c(SCC(=O)Nc2cc(Cl)cc(Cl)c2)n1 | -1 | 11 | 7 | -5 | -3
